Experimental data published in ChEMBL document CHEMBL1275308, “Synthesis, analgesic and anti-inflammatory evaluation of some novel quinazoline derivatives” (Eur J Med Chem, 2010).
Calls of active or inactive are those of the source.

What was measured:
[1] = test system: Rattus norvegicus; experiment: Antiinflammatory activity in rat assessed as inhibition of formaldehyde-induced paw edema at 100 mg/kg, po qd for 4 days administered 1 hr before formaldehyde challenge measured 2 hrs post formaldehyde challenge relative to untreated control; type: functional
In short: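 Rats dosed orally at 100 mg/kg once daily for 4 d, with an indomethacin reference and a vehicle control. Right hind paw volume measured by plethysmometer before challenge. 0.2 mL of 10% w/v formaldehyde injected subplantar 1 h after drug. Paw volume measured 1 and 2 h after injection. Results given as % inhibition versus control; means, ANOVA with Dunnett's test.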

[2] = test system: Mus musculus; experiment: Analgesic activity against heat induced nociception in Swiss albino mouse assessed as increase in latency at 100 mg/kg, po measured 60 mins post compound dose by hot plate method relative to pretreatment level; type: functional
In short: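 Mice; test compounds and indomethacin, each at 100 mg/kg orally as a suspension in 1% carboxymethyl cellulose. Six groups of six animals, with a vehicle negative control. Reaction time recorded at 30 min, 1, 2 and 3 h after treatment, cut-off 10 s. Effect expressed as percentage of the pretreatment level. Values are means.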

[3] = test system: Mus musculus; experiment: Toxicity in mouse assessed as incidence of toxic symptoms at 1000 mg/kg, po measured 24 hrs post dose; type: organism-based; parameters: dose 1000 mg/kg, route oral; conditions: in vivo
[4] = test system: Mus musculus; experiment: Toxicity in mouse assessed as incidence of toxic symptoms at 500 mg/kg, po measured 24 hrs post dose; type: organism-based; parameters: dose 500 mg/kg, route oral; conditions: in vivo
[5] = test system: Mus musculus; experiment: Toxicity in mouse assessed as mortality at 500 mg/kg, po measured 24 hrs post dose; type: organism-based; parameters: dose 500 mg/kg, route oral; conditions: in vivo
[6] = test system: Mus musculus; experiment: Toxicity in mouse assessed as mortality at 750 mg/kg, po measured 24 hrs post dose; type: organism-based; parameters: dose 750 mg/kg, route oral; conditions: in vivo
[7] = test system: Mus musculus; experiment: Toxicity in mouse assessed as mortality at 1000 mg/kg, po measured 24 hrs post dose; type: organism-based; parameters: dose 1000 mg/kg, route oral; conditions: in vivo
[8] = test system: Mus musculus; experiment: Toxicity in mouse assessed as incidence of toxic symptoms at 750 mg/kg, po measured 24 hrs post dose; type: organism-based; parameters: dose 750 mg/kg, route oral; conditions: in vivo
[9] = test system: Mus musculus; experiment: Toxicity in mouse assessed as induction of sedation at 500 to 1000 mg/kg, po measured within 24 hrs post dose; type: organism-based; parameters: dose 500-1000 mg/kg, route oral; conditions: in vivo
[10] = test system: Mus musculus; experiment: Toxicity in mouse assessed as induction of calmness at 500 to 1000 mg/kg, po measured within 24 hrs post dose; type: organism-based; parameters: dose 500-1000 mg/kg, route oral; conditions: in vivo
[11] = test system: Mus musculus; experiment: Toxicity in mouse assessed as induction of muscle relaxation at 500 to 1000 mg/kg, po measured within 24 hrs post dose; type: organism-based; parameters: dose 500-1000 mg/kg, route oral; conditions: in vivo
[12] = test system: Mus musculus; experiment: Toxicity in mouse assessed as induction of urination at 500 to 1000 mg/kg, po measured within 24 hrs post dose; type: organism-based; parameters: dose 500-1000 mg/kg, route oral; conditions: in vivo

Structure (SMILES)	inhibition in vivo at 100 mg/kg [1] [%]	Activity [2]	Activity [3]	Activity [4]	Activity [5]	Activity [6]	Activity [7]	Activity [8]	Activity [9]	Activity [10]	Activity [11]	Activity [12]
Clc1ccc(-c2nc(N3CCC(c4ccccc4)CC3)c3ccccc3n2)cc1	53.7	87.3%										
CCOC(=O)C1CCN(c2nc(-c3ccccc3)nc3ccccc23)CC1	70.3	98.5%	Non-toxic	Non-toxic	Non-toxic	Non-toxic	Non-toxic	Non-toxic				
Nc1nnc(C2CCN(c3nc(-c4ccccc4)nc4ccccc34)CC2)s1	73	83.2%	Non-toxic	Non-toxic	Non-toxic	Non-toxic	Non-toxic	Non-toxic	Toxic	Toxic	Toxic	
Clc1ccc(-c2nc(N3CCC(c4ccccc4)CC3)c3cc(Br)ccc3n2)cc1	50	106.1%	Non-toxic	Non-toxic	Non-toxic	Non-toxic	Non-toxic	Non-toxic				Toxic
c1ccc(-c2nc(N3CCN(c4ccccc4)CC3)c3ccccc3n2)cc1	77.4	107.3%	Non-toxic	Non-toxic	Non-toxic	Non-toxic	Non-toxic	Non-toxic				Toxic
c1ccc(-c2nc(N3CCC(c4ccccc4)CC3)c3ccccc3n2)cc1	85.3	153.8%	Non-toxic	Non-toxic	Non-toxic	Non-toxic	Non-toxic	Non-toxic				
Brc1ccc2nc(-c3ccccc3)nc(N3CCN(c4ccccc4)CC3)c2c1	40.7	inactive										
CC1CCN(c2nc(-c3ccc(Cl)cc3)nc3ccc(I)cc23)CC1	45.8	82.3%										
Ic1ccc2nc(-c3ccccc3)nc(N3CCN(c4ccccc4)CC3)c2c1	39.2	inactive	Non-toxic	Non-toxic	Non-toxic	Non-toxic	Non-toxic	Non-toxic	Toxic	Toxic	Toxic	
CN1CCN(c2nc(-c3ccccc3)nc3ccc(I)cc23)CC1	39.6	inactive										
Clc1ccc(-c2nc(N3CCC(c4ccccc4)CC3)c3cc(I)ccc3n2)cc1	41.4	inactive										
S=c1[nH]nc(C2CCN(c3nc(-c4ccccc4)nc4ccccc34)CC2)s1	71.3	88%	Non-toxic	Non-toxic	Non-toxic	Non-toxic	Non-toxic	Non-toxic				
CC1CCN(c2nc(-c3ccc(Cl)cc3)nc3ccc(Br)cc23)CC1	55.1	85.2%										
CN1CCN(c2nc(-c3ccc(Cl)cc3)nc3ccc(I)cc23)CC1	17	inactive										
Clc1ccc(-c2nc(N3CCN(c4ccccc4)CC3)c3cc(Br)ccc3n2)cc1	16.2	inactive	Non-toxic	Non-toxic	Non-toxic	Non-toxic	Non-toxic	Non-toxic	Toxic	Toxic	Toxic	
CN1CCN(c2nc(-c3ccccc3)nc3ccc(Br)cc23)CC1	45	inactive										
CN1CCN(c2nc(-c3ccccc3)nc3ccccc23)CC1	45.2	86.2%										
CC1CCN(c2nc(-c3ccc(Cl)cc3)nc3ccccc23)CC1	55.1	inactive										
CC1CCN(c2nc(-c3ccccc3)nc3ccc(I)cc23)CC1	56.4	85.7%										
Ic1ccc2nc(-c3ccccc3)nc(N3CCC(c4ccccc4)CC3)c2c1	82.5	110.2%	Non-toxic	Non-toxic	Non-toxic	Non-toxic	Non-toxic	Non-toxic				Toxic
CC1CCN(c2nc(-c3ccccc3)nc3ccc(Br)cc23)CC1	57.8	inactive										
CN1CCN(c2nc(-c3ccc(Cl)cc3)nc3ccccc23)CC1	37	inactive										
Brc1ccc2nc(-c3ccccc3)nc(N3CCC(c4ccccc4)CC3)c2c1	57.6	89.8%	Non-toxic	Non-toxic	Non-toxic	Non-toxic	Non-toxic	Non-toxic				
CN1CCN(c2nc(-c3ccc(Cl)cc3)nc3ccc(Br)cc23)CC1	20	inactive										
O=c1[nH]nc(C2CCN(c3nc(-c4ccccc4)nc4ccccc34)CC2)s1	12.7	81.5%	Non-toxic	Non-toxic	Non-toxic	Non-toxic	Non-toxic	Non-toxic				
Clc1ccc(-c2nc(N3CCN(c4ccccc4)CC3)c3cc(I)ccc3n2)cc1	13.5	inactive										
COc1ccc2c(c1)c(CC(=O)O)c(C)n2C(=O)c1ccc(Cl)cc1 [INDOMETHACIN]	78.3	97.5%										
Clc1ccc(-c2nc(N3CCN(c4ccccc4)CC3)c3ccccc3n2)cc1	12.6	inactive										
CC1CCN(c2nc(-c3ccccc3)nc3ccccc23)CC1	69	88%										
